Experimental data pooled from the literature.
Protocols differ between the studies behind these lines.
CDK4 with cyclin D1: Cyclin-dependent kinase 4, with cyclin D1 (CDK4, Homo sapiens, UniProt P11802)
CDK4: Cyclin-dependent kinase 4 (CDK4, Homo sapiens, UniProt P11802)
CDK4 with cyclin D3: Cyclin-dependent kinase 4, with cyclin D3 (CDK4, Homo sapiens, UniProt P11802)

Compound | target | assay | conditions | endpoint | value
Cc1nn(C)cc1-c1nc2c(N3CCN(Cc4ccc(Cl)cc4)CC3)c(Cl)cnc2[nH]1 | CDK4 with cyclin D1 | binding, competition with immobilised ligand | 1 µM | remaining binding | 76%
O=c1[nH]c2ccccc2n1C1CCN(Cc2ccc(-c3[nH]c4cc5ncnc5cc4nc3-c3ccccc3)cc2)CC1 | CDK4 with cyclin D1 | cell-free assay | 0.5 µM | remaining signal | 108%
CCOC(=O)[C@H]1Cc2c(cc([N+](=O)[O-])cc2[N+](=O)[O-])[C@@H](O)[C@@]12C(=O)Nc1ccc(Br)cc12 | CDK4 | cell-free assay, inhibitor, TR-FRET | 1 µM | inhibition | 76.3%
CC(C)(C)c1cc(C=C(C#N)C#N)cc(Br)c1O | CDK4 with cyclin D3 | enzyme activity, inhibitor | 0.5 µM | remaining activity | 96.5%
Nc1ncc(-c2nc(N3CCOCC3)nc(N3CCOCC3)n2)c(C(F)F)n1 | CDK4 with cyclin D1 | binding, competition with immobilised ligand | 10 µM | remaining binding | 100%
CCOC(=O)[C@H]1Cc2c(cc([N+](=O)[O-])cc2[N+](=O)[O-])[C@@H](O)[C@@]12C(=O)Nc1c(F)cccc12 | CDK4 | cell-free assay, inhibitor, TR-FRET | 1 µM | inhibition | 52.6%
N#CC1(c2ccccn2)CCN(Cc2cc(C(=O)O)c(=O)n3ccccc23)CC1 | CDK4 | cell-free assay, competition with immobilised ligand | 1 µM | remaining binding | 94%
CCOC(=O)[C@H]1Cc2c(cc([N+](=O)[O-])cc2[N+](=O)[O-])[C@H](O)[C@]12C(=O)Nc1cc(Cl)ccc12 | CDK4 | cell-free assay, inhibitor, TR-FRET | 1 µM | inhibition | 38.6%
Cn1cncc1[C@@](O)(COc1ccc(C#N)cc1-c1ccc(OC(F)(F)F)cc1)c1ccc(C#N)cc1 | CDK4 with cyclin D3 | cell-free assay, competition with immobilised ligand | 1 µM | remaining binding | 92%
